# Apaf-1 inh = inhibitors of human Apaf-1 apoptosome, primary screen, biochemical, DEVD-Rh110 fluorescence, uHTS; Apoptotic protease-activating factor 1 (Homo sapiens), O14727; reconstituted apoptosome caspase-3 activity; inhibition, % at 20 µM; hit rate 0.71% among 330,000; AID 489030, 2010; active = inhibition of at least 40% at 20 µM;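 note: plate controls were DMSO wells for no effect and DEVD-CHO caspase inhibitor wells for full effect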
#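 Material: reconstituted apoptosome with Apaf-1, cytochrome c, caspase-9, procaspase-3, dATP. Technique: Rh110 fluorescence intensity. Buffer or medium: pH 7.5 Hepes buffer with CHAPS, BSA, DTT. Times: 30 min plus 50 min, RT.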
# PAFAH1B3 FP inh = PAFAH1B3 enzyme inhibitors, primary screen, biochemical, fluorescence polarization, human | inhibition, % at 3.39 µM | hit rate 0.28% among 340,000 | recombinant PAFAH1B3, FP-rhodamine probe | Platelet-activating factor acetylhydrolase IB subunit alpha1 (Homo sapiens), Q15102;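 active = inhibition above the screen-wide average of all tested compounds plus 3 SD, cut at about 25% in these data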;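 note: 0% = enzyme with DMSO only and 100% = wells lacking PAFAH1B3 protein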
# Target sequence (Q15102 whole entry, looked up): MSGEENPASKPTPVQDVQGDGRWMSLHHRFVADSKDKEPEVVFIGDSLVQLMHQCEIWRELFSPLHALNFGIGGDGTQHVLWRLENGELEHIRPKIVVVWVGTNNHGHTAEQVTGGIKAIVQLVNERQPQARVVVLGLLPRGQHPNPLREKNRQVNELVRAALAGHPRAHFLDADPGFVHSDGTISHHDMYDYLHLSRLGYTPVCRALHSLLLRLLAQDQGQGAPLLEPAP
# PAFAH2 inh = PAFAH2 enzyme inhibitors, primary screen, biochemical, fluorescence polarization, human | recombinant PAFAH2, FP-rhodamine activity probe | inhibition, % at 3.39 µM | Platelet-activating factor acetylhydrolase 2, cytoplasmic (Homo sapiens), Q99487 | hit rate 0.99% among 340,000;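 active = inhibition above the mean over all tested compounds plus 3 SD, cut at about 30% in these data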;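 note: inhibitors block probe labeling of enzyme so polarization drops; 0% = enzyme with DMSO and 100% = wells lacking PAFAH2 protein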
# pPAFAH inh = pPAFAH enzyme inhibitors, primary screen, biochemical, fluorescence polarization, human | Platelet-activating factor acetylhydrolase (Homo sapiens), Q13093 | inhibition, % at 3.39 µM | AID 463082, 2010 | recombinant pPAFAH, FP-rhodamine probe fluorescence polarization | hit rate 1.5% among 330,000;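 active = inhibition above the mean inhibition across the screen plus 3 SD, cut at about 25% in these data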;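 note: inhibitors block binding of the rhodamine activity-based probe so polarization drops; 0% = enzyme with DMSO and 100% = wells lacking pPAFAH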
# Target sequence (Q13093 whole entry, looked up): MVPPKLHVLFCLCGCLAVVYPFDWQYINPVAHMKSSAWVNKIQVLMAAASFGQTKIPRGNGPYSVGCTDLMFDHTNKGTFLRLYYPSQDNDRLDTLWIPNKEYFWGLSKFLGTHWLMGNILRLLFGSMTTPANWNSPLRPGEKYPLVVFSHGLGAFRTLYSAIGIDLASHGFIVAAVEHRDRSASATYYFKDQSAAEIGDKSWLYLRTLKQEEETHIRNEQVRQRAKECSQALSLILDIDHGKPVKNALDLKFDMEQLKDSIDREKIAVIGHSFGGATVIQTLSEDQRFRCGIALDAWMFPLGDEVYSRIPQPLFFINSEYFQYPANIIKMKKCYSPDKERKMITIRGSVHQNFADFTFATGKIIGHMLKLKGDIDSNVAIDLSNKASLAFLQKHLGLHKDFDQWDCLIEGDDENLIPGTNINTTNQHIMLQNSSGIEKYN
# PAFAH1B2 FP inh = PAFAH1B2 enzyme inhibitors, primary screen, biochemical, fluorescence polarization, human; Platelet-activating factor acetylhydrolase IB subunit alpha2 (Homo sapiens), P68402; recombinant PAFAH1B2, FP-rhodamine activity probe; inhibition, % at 3.39 µM; hit rate 1.2% among 340,000; AID 492953, 2010;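 active = inhibition above the mean of all tested compounds plus 3 SD, cut at about 24% in these data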;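 note: 0% = enzyme with DMSO and 100% = wells lacking PAFAH1B2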
# Apaf-1 inh conf2 = Apaf-1 inhibitors, single-dose retest, confirmation, biochemical, fluorescence, DEVD-Rh110, 20 µM; inhibition, % at 20 µM; reconstituted apoptosome, caspase-3 DEVD-Rh110 fluorescence; AID 504614, 2011; hit rate 25% among 1,800; shares compounds with Apaf-1 inh;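 active = mean inhibition of at least 40% at 20 µM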;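 note: plate controls were DMSO wells for no effect and DEVD-CHO caspase inhibitor control wells for full effect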
# Rh110 quench = Rh110 fluorescence interference by putative Apaf-1 inhibitors, confirmation, artefact control for Apaf-1 inhibitor project, biochemical, 20 µM; shares compounds with Apaf-1 inh; quenched caspase reaction; activation (fluorescence interference), % at 20 µM; 1,800 tested, under 10 active; AID 504615, 2011;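 active = signal rise of 40% or more at 20 µM, treated as a fluorescence artifact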
# Apaf1 inh interf = fluorescence interference of Apaf-1 inhibitor hits, dose response, artefact control for Apaf-1 inhibitor project; shares compounds with Apaf-1 inh; 460 tested, under 10 active; fluorescence interference counterscreen, Apaf-1 assay format; IC50, µM; call rule not given here
# The depositor's hits bear a star; / = no result shown. Rows were chosen to be rich in hits. Some 3.1% of all compounds tested hit in one or more screens of this group.
SMILES,Apaf-1 inh,PAFAH1B3 FP inh,PAFAH2 inh,pPAFAH inh,PAFAH1B2 FP inh,Apaf-1 inh conf2,Rh110 quench,others
Cc1cccc(/C=N/Nc2cc(N3CCOCC3)nc(N3CCOCC3)n2)c1,68*,2,-2,10,3,33,4,
Cc1ccc2c(c1)C(=O)C(=O)N2Cc1ccc(Cl)cc1,40*,0,-8,7,0,24,7,
O=C1C=C(Nc2ccccc2C(=O)O)c2ccccc2C1=O,91*,59*,39*,24,23,93*,-1,Apaf1 inh interf=>100
CC(=O)c1[nH]c(C)c(C(=O)N2CCCC(Nc3cccc(F)c3)C2)c1C (stereo not drawn),4,8,-7,-3,-5,/,/,
O=C1[C@@H](Oc2ccccc2)[C@@H](c2ccncc2)N1c1ccncc1,4,6,-3,-1,3,/,/,
COc1ccc(/C=C/C(=O)OCC(=O)Nc2ccc3[nH]c(=O)[nH]c3c2)cc1OC,-3,6,-3,-3,0,/,/,
Cc1cc2cc(CNC(=S)Nc3ccc(OC(F)(F)F)cc3)ccc2n1C,59*,-2,0,4,2,15,14,
CC(C)N1CCc2c(sc(NC(=O)c3ccc(S(=O)(=O)N4CCc5ccccc54)cc3)c2C(N)=O)C1,46*,5,9,15,9,3,1,
Nc1cccc2nsnc12,68*,6,-1,6,1,14,-5,
Clc1ccc(C2=Nn3c(nnc3-c3n[nH]c4c3CCC4)SC2)cc1Cl,43*,4,4,11,1,34,4,
COc1cc(C2C(C#N)=C(N)OC3=C2C(=O)CC(C)(C)C3)cc2c1OCO2 (stereo not drawn),15,-3,18,6,-6,/,/,
CCN(CC(=O)NCc1cccs1)C(=O)/C=C/c1cc(OC)c(OC)c(OC)c1,0,3,3,/,4,/,/,
S=C(Nc1ccc2nsnc2c1)N1CCCC1,98*,10,4,-1,10,8,0,
CCOc1ccc(C)cc1S(=O)(=O)n1cnc2ccccc21,13,12,4,-3,2,/,/,
CC(C)CC(NC(=O)OC(C)(C)C)C(=O)NC(C(=O)N1CCCC1C(N)=O)C(C)C (stereo not drawn),0,5,-4,2,-1,/,/,
CCN(CC(=O)Nc1ccccc1OC)C(=O)c1ccccc1Sc1ccccc1C#N,58*,0,6,-1,3,42*,9,Apaf1 inh interf=>100
CCOc1cc(/C=C/C(=O)O)ccc1OCCO,2,-1,2,3,1,/,/,
COc1ccccc1-c1oc2ccccc2c1C#CC1(N)CCCCC1,68*,0,-10,1,6,28,5,
Oc1c(Br)cc(Br)cc1C=Nc1cccnc1,79*,4,6,7,4,36,5,
NC(=O)c1cc(N)ccc1N1CCCCC1,-2,/,/,0,/,/,/,
Cc1cc(C(C)(C)C)ccc1OC(=O)C1=CC=CN2CCS(=O)(=O)N=C12,14,-1,-3,/,7,/,/,
CSc1nc(N2CCOCC2)nc2ccc(C)cc12,7,2,-3,5,2,/,/,
CCOc1ccc2nc(NC3=NC(c4ccc(OC)cc4)CC(=O)N3)nc(C)c2c1 (stereo not drawn),79*,1,-5,-2,10,70*,7,Apaf1 inh interf=>100
Cc1cc(C)c(S(=O)(=O)NCc2ccc3c(c2)cc(C)n3C)c(C)c1,44*,12,15,9,12,3,-1,
Oc1ccc(Br)cc1CNc1cccc2cccnc12,90*,16,-4,24,7,48*,8,Apaf1 inh interf=>100
SMILES,Apaf-1 inh,PAFAH1B3 FP inh,PAFAH2 inh,pPAFAH inh,PAFAH1B2 FP inh,Apaf-1 inh conf2,Rh110 quench,others
Cc1ccc(OCC(=O)NCCCNC(=O)c2ccc(C)nc2)cc1,-2,3,-4,4,1,/,/,
CN(C)c1cccc2c1c(NS(=O)(=O)c1cn(C)cn1)nn2C,62*,17,-2,9,6,17,-3,
CCN(Cc1ccncc1)Cc1ccc(Br)cc1,9,7,0,4,11,/,/,
COc1ccc(CCN(C)C(=O)CN2C(=O)NC3(CCCc4ccccc43)C2=O)cc1OC (stereo not drawn),2,8,0,7,-2,/,/,
COc1ccccc1N1CCN(C(=O)c2ccc3c(Cl)c4c(nc3c2)CCCC4)CC1,41*,9,1,9,5,19,5,
CC(=O)c1cn(S(=O)(=O)c2ccccc2)c2ccccc12,1,-15,-10,-2,0,/,/,
O=C1C=CC2(O[C@H](c3ccccc3)[C@@H](c3ccccc3)O2)[C@H](Sc2ccccc2O)C1,/,1,6,/,-1,/,/,
CCOc1ccc(NC(=O)COC(=O)CCN2C(=O)C3CC=CCC3C2=O)cc1OCC (stereo not drawn),-3,14,5,7,4,/,/,
C#CCOCCOCCOCCNc1nc(N2CCN(C(=O)CCCCCCCCCCNC(=O)[C@H](CO)n3cc(CCCSC)nn3)CC2)nc(N2CCN(C(=O)CCCCCCCCCCNC(=O)[C@H](CCCCN)n3cc(CCO)nn3)CC2)n1,74*,-3,-5,-1,-5,42*,10,Apaf1 inh interf=>100
CC(C)c1cccc(-c2ccc3c(c2)S(=O)(=O)c2cccc(C(=O)NCc4ccccc4)c2C3=O)c1,-1,-4,-7,-1,0,/,/,
O=C(NCc1ccc2c(c1)OCO2)C(=O)NCC1OCCCN1S(=O)(=O)c1ccc(F)cc1 (stereo not drawn),2,11,7,2,13,/,/,
CN(C(=O)COC(=O)c1cc([N+](=O)[O-])ccc1Cl)c1ccccc1,0,10,5,5,2,/,/,
CCC(C)NS(=O)(=O)c1ccc(NC(=O)CCC2CCCCC2)cc1 (stereo not drawn),3,4,6,11,-4,/,/,

# Screening results: PubChem, several laboratories
